Screening data from PubChem BioAssay.
An excerpt weighted towards active compounds, which were near 3.1% of everything screened.
core dimer inh: blocks dimerization of HCV core protein | inhibition, % at 5 µM | TR-FRET GST/Flag-core106 dimerization, 1536-well | 0.33% of 300,000 active;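 active = inhibition above the mean of all tested compounds plus 3 SD, set per screening campaign, cut at about 45% in these data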
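Assay system: GST-tagged and Flag-tagged HCV core protein residues 1-106 / Times: compound-protein-antibody incubation 4 h at 22.5 °C / Signal: time-resolved FRET, ex 340 nm, em 617 and 671 nm / Evaluation: % inhibition based on acceptor/donor emission ratio / Benchmarks: wells lacking GST-core106 and wells with excess unlabelled core106 / Repeats: singlicate, one well per compound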
IMP-1 inh: inhibitors of Pseudomonas aeruginosa IMP-1 metallo-beta-lactamase; purified IMP-1, nitrocefin hydrolysis, epi-absorbance fluorescence; inhibition, % at 5.6 µM; 0.45% of 290,000 active;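 active = inhibition above the mean plus 3 SD of all compounds in the same screening run, cut at about 4.5% in these data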;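 also: 0% = IMP-1 with DMSO and 100% = DMSO wells lacking enzyme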
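System – purified recombinant IMP-1 beta-lactamase · Input – IMP-1 dispensed at 0.2 nM · Timing – 15 min preincubation plus 25 min reaction at 25 °C · Signal – Epi-absorbance fluorescence, 480 nm excitation, 530 nm emission · Measure – percent IMP-1 inhibition derived from blank-referenced optical density · Controls – Enzyme-plus-DMSO low control, enzyme-free DMSO high control · Replication – singlicate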
UBC9 SUMO inh: inhibitors of human SUMOylation (UBC9); P63279; HTRF SUMOylation assay, SAE1/SAE2 + UBC9, in vitro; inhibition, % at 35 µM; 0.36% of 290,000 active; AID 2006; in the data active = inhibition above about 50%, passing the limit was not always enough
Target sequence (P63279 whole entry, looked up): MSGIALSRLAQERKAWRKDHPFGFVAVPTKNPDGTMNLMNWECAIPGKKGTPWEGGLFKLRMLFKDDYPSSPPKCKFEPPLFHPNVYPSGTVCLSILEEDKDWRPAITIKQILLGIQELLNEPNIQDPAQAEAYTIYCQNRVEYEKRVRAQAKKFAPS
HCV NS3 hel inh: blocks Hepatitis C virus NS3 helicase unwinding | NS3 helicase DNA unwinding, Cy5 molecular beacon fluorescence | inhibition, % at 10.9 µM | 0.56% of 290,000 active;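 active = inhibition above the mean of all tested compounds plus 3 SD, set per campaign, cut at about 35% in these data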;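 also: 0% = DMSO wells and 100% = thioflavine S control wells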
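Measured by: Cy5 fluorescence, 0 and 60 min reads / Assay system: NS3 helicase fragment of HCV / Control set: low DMSO, high thioflavine S at 110 µM / Times: 1 h reaction at 25 °C, ATP-initiated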
VIM-2 inh: blocks Pseudomonas aeruginosa VIM-2 metallo-beta-lactamase. purified VIM-2, nitrocefin hydrolysis, epi-absorbance fluorescence. inhibition, % at 5.6 µM. 0.89% of 290,000 active. AID 1527;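 active = inhibition above the mean of all tested compounds plus 3 SD, cutoff set per screening run, cut at about 7.5% in these data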;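 also: red hydrolysis product quenches plate fluorescence so inhibitors raise well fluorescence; 0% = enzyme with DMSO and 100% = DMSO without enzyme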
PHOSPHO1 block: blocks human PHOSPHO1 phosphatase activity | Q8TCT1 | recombinant PHOSPHO1, absorbance phosphatase assay | inhibition, % at 13.3 µM | 1.1% of 290,000 active; in the data active = inhibition above about 60%
Target sequence (Q8TCT1 whole entry, looked up): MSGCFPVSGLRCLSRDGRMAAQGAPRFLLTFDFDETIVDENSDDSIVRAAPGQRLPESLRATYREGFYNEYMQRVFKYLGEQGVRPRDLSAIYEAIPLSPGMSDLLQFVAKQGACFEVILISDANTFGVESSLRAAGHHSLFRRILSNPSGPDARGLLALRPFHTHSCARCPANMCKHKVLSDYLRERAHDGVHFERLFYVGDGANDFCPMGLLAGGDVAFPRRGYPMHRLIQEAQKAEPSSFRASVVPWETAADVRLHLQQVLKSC
NS3 helicase cf: HCV NS3 helicase inhibition, confirmation assay; shares compounds with HCV NS3 hel inh; NS3 helicase DNA unwinding, Cy5 molecular beacon fluorescence; inhibition, % at 10.9 µM; 31% of 1,600 active; AID 1943;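 active = inhibition above the mean of all tested compounds plus 3 SD, cutoff set per campaign, cut at about 36% in these data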
FID counter trip: counter-screen for HCV NS3 helicase inhibitors: DNA intercalator displacement; shares compounds with HCV NS3 hel inh; AID 1945; 4% of 1,600 active; inhibition, % at 7.9 µM; DNA fluorescent intercalator displacement, fluorescence; in the data active = inhibition above about 37%;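 also: 0% = vehicle and 100% = reference compound; higher means more displacement of ethidium bromide from the DNA hairpin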
DNA FID DR: DNA intercalator displacement in dose response; shares compounds with HCV NS3 hel inh; fluorescent intercalator displacement from DNA, fluorescence; IC50, µM; 120 tested, under 10 active; AID 2172; call rule not given here
Active calls of the source: *; · = no result shown.

SMILES | core dimer inh | IMP-1 inh | UBC9 SUMO inh | HCV NS3 hel inh | VIM-2 inh | PHOSPHO1 block | NS3 helicase cf | FID counter trip | others
O=c1cc(CSc2ccc(Cl)cc2)[nH]c2[nH]n(-c3ccccc3)c(=O)c12 | -7.0 | -2.1 | 27.4 | 40.3* | -2.9 | 36.4 | 52.9* | -5.4 | DNA FID DR=>79.4
CC(C)c1nc2c(c(=O)c3ccccc3n2C)c(=O)n1-c1ccc(F)cc1 | 0.5 | -2.5 | -6.6 | -11.4 | 1.2 | -9.8 | · | ·
COc1c(O)cc2oc(-c3ccc(O)cc3)cc(=O)c2c1O | 1.8 | · | 0.5 | · | · | 13.3 | · | ·
COc1ccc(S(=O)(=O)/N=C2\C=C(Nc3ccc(O)cc3)C(=O)c3ccccc32)cc1 | -22.2 | -6.1 | 25.0 | -16.5 | -2.9 | 4.1 | · | ·
CC(C)C(=O)Nc1nnc(-c2ccco2)s1 | 1.4 | -2.6 | 15.0 | -0.2 | -3.1 | 46.0 | · | ·
CCCn1c2ccc(F)cc2c2nnc(SCCN3CCOCC3)nc21 | · | -2.3 | -22.6 | -1.7 | 4.4 | · | · | ·
COc1ccc2nc3ccccc3nc2c1N | -44.2 | -3.2 | 93.0 | 50.0* | -0.7 | 41.5 | -8.6 | 7.0
O=C(NC(Cc1ccccc1)C(=O)N1CCN(c2ccccn2)CC1)c1ccco1 (stereo unspecified) | 0.9 | -5.9 | 9.2 | 48.6* | -0.1 | -1.2 | -11.1 | -17.1
Cc1ccc(/C=C/C(=O)Nc2ncc(C)s2)o1 | -4.4 | -1.8 | 12.8 | 50.3* | -0.2 | 11.6 | -9.0 | 7.7
CCCCCCCCCc1nc2sc3c(c2c(=O)n1NC(=O)c1ccc([N+](=O)[O-])cc1)CC(C)(C)OC3 | 10.3 | -1.5 | -9.8 | 1.7 | -0.1 | -18.5 | · | ·
COc1ccc(C2/C(=C(\O)c3ccc4c(c3)OCCO4)C(=O)C(=O)N2c2nc(C)c(C(C)=O)s2)cc1 (stereo unspecified) | 0.1 | -2.0 | 11.3 | 37.6* | -0.4 | 7.9 | 64.5* | -11.3 | DNA FID DR=>79.4
Cc1cc(C)c[n+](-c2[nH]c(=O)sc2/C=N/N=C(\[O-])c2cccnc2)c1 | -7.9 | 1.7 | -1.4 | 36.2* | -0.6 | 30.7 | -11.0 | 2.2
Cc1oc2c(c(C)cc3oc(=O)c(CC(=O)N[C@@H](CC(C)C)C(=O)O)c(C)c32)c1C | · | -5.5 | 47.8 | 47.3* | -0.2 | · | 24.1 | -35.0
CCCCn1c(N)c(N(CCOC)C(=O)c2cc(C)oc2C)c(=O)[nH]c1=O | -1.4 | · | · | · | · | · | · | ·
O=C(NCc1ccc2c3c(cccc13)C(=O)N2)c1cccs1 | · | -3.3 | 18.1 | 4.6 | -0.8 | 12.3 | · | ·
COc1ccc(Cc2nc3ccc(C(=O)N(C)C(C)c4ccon4)cc3o2)cc1 (stereo unspecified) | -11.1 | -2.8 | 1.8 | 17.0 | -1.2 | 28.0 | · | ·
CCc1cc(C(=O)OC)c(NC(=O)c2ccoc2C)s1 | -1.9 | -3.5 | 4.8 | 16.4 | 0.2 | 55.8 | · | ·
CN(Cc1ccccc1)C1CCCN(C(=O)c2ccc(Cl)s2)C1 (stereo unspecified) | -0.8 | 0.5 | 1.5 | 0.5 | 0.2 | 37.0 | · | ·
COc1ccccc1C(CNC(=O)CCNC(=O)c1ccccc1Cl)N1CCCC1 (stereo unspecified) | -2.9 | · | · | · | · | · | · | ·
CCCNC(=O)COC(=O)c1ccc(S(=O)(=O)N2CCCC2)cc1 | -2.9 | -2.0 | 6.1 | 50.0* | -2.1 | -51.3 | -10.0 | -3.7
COc1cccc(-c2nc3ccccc3s2)c1O | -4.1 | -2.3 | 42.8 | -3.6 | -0.8 | 24.5 | · | ·
COc1cc(OC)cc(C(=O)N[C@H](C(=O)OCC(=O)N2CCc3ccccc32)C(C)C)c1 | 4.2 | -2.1 | -6.5 | -14.6 | 1.9 | 11.4 | · | ·
CC(c1ccncn1)N(C)C(=O)c1ccc2oc(Cc3ccccc3)nc2c1 (stereo unspecified) | 0.2 | -0.2 | -6.3 | -0.9 | 1.0 | 17.8 | · | ·
CCCCC(=O)NC(=S)Nc1cc(C(=O)O)ccc1Cl | -4.0 | 0.2 | -1.0 | 54.6* | 0.0 | -1.4 | -16.9 | 1.4
CC[C@@H](C)[C@H](NC(=O)Cc1c(C)c2cc3c(C)c(C)oc3c(C)c2oc1=O)C(=O)O | 4.8 | -2.0 | 6.6 | 49.3* | -0.6 | 15.9 | 74.7* | 9.2
Cc1cc(NC(=O)C2CC(=O)N(c3ccccc3C)C2)no1 (stereo unspecified) | -4.0 | -2.9 | -5.9 | 36.0* | 0.7 | 3.0 | -9.3 | -0.3
